Data taken from article PMC3275116 (Clinics, 2012).
Like-named read-outs stand apart in the source and are kept apart here.

Experiments:
[1] = cited from earlier work
DU-145 prostate cells = conditions: cited from earlier work
PC-3 cells = conditions: cited from earlier work
[2] = Determination of log P values; format: physicochemical; conditions: n-octanol/water 3 mL:3 mL, 100 µL radiotracer, gamma counter, triplicate samples
Summary of the method: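 Radiotracer (100 µL; 99mTc labeling by stannous-tartrate exchange at 100°C, 20 min) was added to equal volumes (3 mL each) of n-octanol and water, stirred vigorously and centrifuged. Triplicate samples from each phase were gamma-counted to give the partition ratio and log P.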

[3] = system: PC-3 human prostate carcinoma cells; test: In vitro cell binding assay with increasing cold conjugate; format: cell-based; conditions: 120 min
Summary of the method: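 PC3 androgen-independent cells were grown in RPMI 1640 with 10% (v/v) fetal calf serum at 37°C, 5% CO2, harvested near confluency by trypsinization, and seeded at 10^6 cells/well 24 h before assay. Wells received 90 pM 99mTc-labeled peptide with increasing cold conjugate (1 nM to 18 nM) and were incubated 120 min. Cell-associated radioactivity was gamma-counted.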

[4] = Biodistribution in healthy Swiss mice; format: in vivo; conditions: i.v. 0.1 mL/18.5 MBq, mean ± SD n = 6
Summary of the method: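 Male Swiss albino mice (20 - 25 g) received 99mTc-labeled conjugate by tail vein (0.1 mL/18.5 MBq). Six mice per time point were killed by cervical dislocation at 5, 30, 90 and 240 min. Organs were excised, weighed and counted on a NaI(Tl) gamma counter; stomach and intestine were counted after removing luminal contents. %ID/g was calculated using injected-dose activity as standard; mean ± SD.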

PC-3 tumors [5] = test: Biodistribution in Nude mice bearing PC-3 tumors; format: in vivo; conditions: for Blood uptake / Bone uptake / Heart uptake / Lung uptake / Muscle uptake / Spleen uptake / Stomach uptake / Tumor uptake: mean ± SD n = 6
Summary of the method: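 Athymic male nude mice (16 - 20 g) received 5.0×10^6 PC3 cells subcutaneously in the upper back; tumors grew 2–3 weeks to about 1 cm diameter. 99mTc-labeled conjugate was given by tail vein and biodistribution evaluated at 30 and 90 min post-injection; blocking groups were coinjected with excess cold conjugate. Organs were excised, weighed and gamma-counted; %ID/g was computed against injected-dose activity; mean ± SD, n = 6.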

PC-3 tumors [6] = format: in vivo; conditions: PC-3 tumor-bearing mice

For FRPNRAQDYNTN [DUP-1], the serum stability [1] is listed as “serum-instable”, the “binding to DU-145 prostate cells” value (DU-145 prostate cells) is listed as “high affinity” and the “binding to PC-3 cells” value (PC-3 cells) is listed as “high affinity”.
For “FRPNRAQDYNTNK-SAMA-G-G-G-Ahx-NH2 [99mTc-SAMA-G3-Ahx-DUP-1]”, the partition ratio [2] was 0.00389, the “Radioactivity associated with PC3 tumor cells (binding)” value ([3]; 90 pM 99mTc-labeled peptide, no cold peptide, 37°C) was about 1.97% and the “decrease of binding with cold peptide” value ([3]; cold conjugate increased 0 to 18 nM, 90 pM tracer) was 63%. It also gave a Blood uptake ([4]; 5 min) of 1.21±0.02 %ID/g, a Bone uptake ([4]; 5 min) of 0.84±0.17 %ID/g and a Heart uptake ([4]; 5 min) of 0.82±0.14 %ID/g. The Kidney uptake ([4]; 5 min) was 22.62±2.03 %ID/g, the Liver uptake ([4]; 5 min) was 12.31±2.19 %ID/g and the Lung uptake ([4]; 5 min) was 1.48±0.23 %ID/g. It also gave a Muscle uptake ([4]; 5 min) of 0.77±0.06 %ID/g, a Pancreas uptake ([4]; 5 min) of 1.44±0.33 %ID/g and a Spleen uptake ([4]; 5 min) of 1.37±0.18 %ID/g. It also gave a Blood uptake ([4]; 30 min) of 0.43±0.06 %ID/g, a Bone uptake ([4]; 30 min) of 0.20±0.01 %ID/g and a Heart uptake ([4]; 30 min) of 0.24±0.07 %ID/g. For the same substance, the Kidney uptake ([4]; 30 min) was 21.06±0.41 %ID/g, the Liver uptake ([4]; 30 min) was 8.58±1.75 %ID/g and the Lung uptake ([4]; 30 min) was 0.73±0.16 %ID/g. It also gave a Muscle uptake ([4]; 30 min) of 0.14±0.04 %ID/g, a Pancreas uptake ([4]; 30 min) of 0.18±0.11 %ID/g and a Spleen uptake ([4]; 30 min) of 0.28±0.07 %ID/g. For the same substance, the Blood uptake ([4]; 90 min) was 0.08±0.01 %ID/g, the Bone uptake ([4]; 90 min) was 0.05±0.02 %ID/g and the Heart uptake ([4]; 90 min) was 0.04±0.01 %ID/g. For the same substance, the Kidney uptake ([4]; 90 min) was 7.28±2.07 %ID/g, the Liver uptake ([4]; 90 min) was 1.57±0.57 %ID/g and the Lung uptake ([4]; 90 min) was 0.15±0.037 %ID/g. For the same substance, the Muscle uptake ([4]; 90 min) was 0.51±0.01 %ID/g, the Pancreas uptake ([4]; 90 min) was 0.05±0.01 %ID/g and the Spleen uptake ([4]; 90 min) was 0.09±0.03 %ID/g. For the same substance, the Blood uptake ([4]; 240 min) was 0.05±0.01 %ID/g, the Bone uptake ([4]; 240 min) was 0.05±0.01 %ID/g and the Heart uptake ([4]; 240 min) was 0.03±0.02 %ID/g. The Kidney uptake ([4]; 240 min) was 3.22±0.43 %ID/g, the Liver uptake ([4]; 240 min) was 1.53±0.64 %ID/g and the Lung uptake ([4]; 240 min) was 0.13±0.07 %ID/g. The Muscle uptake ([4]; 240 min) was 0.17±0.07 %ID/g, the Pancreas uptake ([4]; 240 min) was 0.04±0.01 %ID/g and the Spleen uptake ([4]; 240 min) was 0.07±0.02 %ID/g. For the same substance, the “Uptake ratio Tumor/blood” value (PC-3 tumors [5]; 30 min post-injection) was 1.23, the “Uptake ratio Tumor/muscle” value (PC-3 tumors [5]; 30 min post-injection) was 3.15 and the Blood uptake (PC-3 tumors [5]; 30 min post-injection) was 0.69±0.14 %ID/g. It also gave a Bone uptake (PC-3 tumors [5]; 30 min post-injection) of 0.31±0.08 %ID/g, a Heart uptake (PC-3 tumors [5]; 30 min post-injection) of 0.41±0.02 %ID/g and a Lung uptake (PC-3 tumors [5]; 30 min post-injection) of 1.24±0.43 %ID/g. For the same substance, the Muscle uptake (PC-3 tumors [5]; 30 min post-injection) was 0.27±0.27 %ID/g, the Spleen uptake (PC-3 tumors [5]; 30 min post-injection) was 0.56±0.13 %ID/g and the Stomach uptake (PC-3 tumors [5]; 30 min post-injection) was 1.05±0.07 %ID/g. For the same substance, the Tumor uptake (PC-3 tumors [5]; 30 min post-injection) was 0.85±0.19 %ID/g, the “Uptake ratio Tumor/blood” value (PC-3 tumors [5]; 90 min post-injection) was 1.78 and the “Uptake ratio Tumor/muscle” value (PC-3 tumors [5]; 90 min post-injection) was 1.32. The Blood uptake (PC-3 tumors [5]; 90 min post-injection) was 0.23±0.06 %ID/g, the Bone uptake (PC-3 tumors [5]; 90 min post-injection) was 0.30±0.05 %ID/g and the Heart uptake (PC-3 tumors [5]; 90 min post-injection) was 0.10±0.10 %ID/g. For the same substance, the Lung uptake (PC-3 tumors [5]; 90 min post-injection) was 0.34±0.27 %ID/g, the Muscle uptake (PC-3 tumors [5]; 90 min post-injection) was 0.31±0.11 %ID/g and the Spleen uptake (PC-3 tumors [5]; 90 min post-injection) was 0.54±0.19 %ID/g. The Stomach uptake (PC-3 tumors [5]; 90 min post-injection) was 0.72±0.27 %ID/g, the Tumor uptake (PC-3 tumors [5]; 90 min post-injection) was 0.41±0.11 %ID/g and the “cold conjugate-blocked tumor uptake” value (PC-3 tumors [6]; 30 min post-injection) was 82%. For the same substance, the “cold conjugate-blocked tumor uptake” value (PC-3 tumors [6]; 90 min post-injection) was 83%.
